# According to publication PMC10784415 (Developmental dynamics : an official publication of the …, 2023):
# Experiments:
# Wistar rats [1] = assay: Histology and immunohistochemistry of mandibles; assay type: in vivo, rat
# CYP 3A4 = conditions: liver; cited from earlier work
# [2] = system: constitutive FGFR3 signaling; conditions: mouse model of achondroplasia; cited from earlier work
# Wistar rats [3] = assay: MicroCT analysis of craniofacial bones and sutures; assay type: in vivo, rat
# How it was run: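 Wistar rats received daily oral gavage from PND7 (vehicle acetate buffer pH 4.68/PEG300 50:50, or 0.1 or 1.0 mg/kg) and were examined at PND14 and PND37; 5 per sex per group. MicroCT gave bone volume and mineral density of nasal, premaxilla, maxilla, frontal, parietal and interparietal bones, linear skull measurements from set landmarks, and suture patency on 2D/3D images. Analysis was one-way ANOVA.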
# [4] = female rats, high dose, vs vehicle
structure (smiles),measurement,setting,value
"CCN1CCN(c2ccc(Nc3cc(N(C)C(=O)Nc4c(Cl)c(OC)cc(OC)c4Cl)ncn3)cc2)CC1 [infigratinib, 3-(2,6-Dichloro-3,5-dimethoxy-phenyl)-1-{6-[4-(4-ethyl-piperazin-1-yl)-phenylamino]-pyrimidin-4-yl}-1-methyl-urea]",Rats with root resorption (cathepsin K staining),"Wistar rats [1]; female rats, high dose, PND37 (vehicle 75%)",25%
same,Rats with root resorption (cathepsin K staining),"Wistar rats [1]; female rats, low dose, PND37 (vehicle 75%)",50%
same,Rats with root resorption (cathepsin K staining),"Wistar rats [1]; male rats, low or high dose, PND37 (vehicle 25%)",no male rats in either low or high dose groups exhibited root resorption
same,Metabolism,CYP 3A4,metabolized mainly via CYP 3A4
same,Effect on limb length and calvarial defects,[2],increase limb length and improve calvarial defects
same,Interfrontal suture patency,"Wistar rats [3]; female rats, high dose, PND37, vs vehicle and low dose",significantly more patent
same,Decrease of parietal bone volume,"Wistar rats [3]; female rats, high dose, vs low dose",15%
same,Decrease of frontal bone volume,Wistar rats [3]; [4],12%
same,Decrease of interparietal bone mineral density,Wistar rats [3]; [4],4%
same,Decrease of interparietal bone volume,Wistar rats [3]; [4],18%
same,Decrease of parietal bone volume,Wistar rats [3]; [4],18%
same,Coronal suture patency,"Wistar rats [3]; females and males, low dose and high dose, PND14, vs vehicle",appeared more patent
same,Interfrontal suture width,"Wistar rats [3]; male rats, high dose, PND37, vs vehicle",significantly more patent
